In general, inhibition refers to how much of the control response was suppressed. Broadly, the Tmax is the time at which the peak concentration occurs. In general, Cmax refers to the highest concentration seen after dosing. As usually defined, the IC50 is the concentration that inhibits the measured activity by half.

In data set [1] the target is Mitogen-activated protein kinase 1 (Homo sapiens) (UniProt P28482). The data set can be described thus: Inhibition of ERK2 (unknown origin) at 1 uM by Z'-Lyte assay relative to control.
Data set [2] concerns the target Mitogen-activated protein kinase 3 (Homo sapiens) (UniProt P27361). Briefly: Inhibition of wild-type human full length ERK1 (M1 to P379 residues) expressed in bacterial expression system at 1 uM by Kinomescan method relative to control. The procedure, abridged: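 KINOMEscan binding assays over a 100-kinase panel, with test compound at 1 μM. Results are given as % inhibition.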

Data set [3] addresses T1, Mitogen-activated protein kinase; ERK1/ERK2 (Homo sapiens) (UniProt P27361+P28482). Briefly: Inhibition of ERK1/2 in human MKN74 cells assessed as reduction in ERK1/2 phosphorylation at T202/Y204 residue at 0.5 uM measured up to 24 hrs by Western blot analysis. In kind it is cell-based.
Data set [4] relates to Mus musculus. Briefly: In vivo inhibition of ERK5 in BALB/c mouse xenografted with human MKN74 cells assessed as reduction in phosphorylated ERK5 expression at 50 mg/kg, po administered once daily for 16 days measured post-last dose by immunohistochemical analysis. The data set is classed as functional, organism-based. The procedure, abridged:
(§1)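 Tumors excised from control and 50 mg/kg p.o.-treated xenograft mice were immunostained for Ki-67, p-ERK1/2 and p-ERK5. Positive-cell percentage quantified and compared with control.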
In general terms: A xenograft is tissue or cells of one species grown in another, often human tumour cells in immunodeficient mice.

Data set [5] in a line: Tmax in Sprague-Dawley rat at 1 mg/kg, iv by LC-MS analysis. To be noted: in vivo. In kind it is ADME, organism-based. Summed up:
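Two groups of rats (3 per group) received a single dose, either 1 mg/kg i.v. or 10 mg/kg p.o. Plasma concentrations were followed to derive Tmax, Cmax, T1/2, AUC and F. Data are from triple testing (± standard deviation).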

The subject of data set [6] is MKN-74. The data set can be described thus: Induction of autophagy in human MKN74 cells assessed as increase in LC3-2 expression at 0.5 uM measured up to 24 hrs by Western blot analysis. The data set is classed as functional, cell-based. Summed up:
(§2)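 MKN-74 cells treated with 0.5 μM; LC3 (LC3-II) and p62 levels analyzed by immunoblotting.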

Data set [7] has as its system Mus musculus. The data set can be described thus: In vivo inhibition of ERK1/2 in BALB/c mouse xenografted with human MKN74 cells assessed as reduction in phosphorylated ERK1/2 expression at 50 mg/kg, po administered once daily for 16 days measured post-last dose by immunohistochemical analysis. In kind it is functional, organism-based. Summed up:
as §1

The nature of data set [8]: Cmax in Sprague-Dawley rat at 1 mg/kg, iv by LC-MS analysis. The data set is classed as ADME, organism-based. More on the design: dose 1 mg/kg, route intravenous. The settings on record: in vivo. The procedure, abridged: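 Rats, two groups of 3; single i.v. dose 1 mg/kg or oral dose 10 mg/kg. Plasma concentration-time profiles used to derive T1/2, Tmax, Cmax, AUC0-t, AUC0-∞ and oral bioavailability. Data from triplicate testing, ± standard deviation.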

For data set [9], the target named is T1, Mitogen-activated protein kinase; ERK1/ERK2 (Homo sapiens). Briefly: Inhibition of ERK1/2 in human MKN74 cells harboring siRNA assessed as reduction in ERK1/2 phosphorylation at 0.5 uM by immunofluorescence assay. In kind it is cell-based. Summed up:
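MKN-74 cells transfected with ERK1/2-specific or negative-control siRNA for the indicated times, then given 0.5 μM. p-ERK1/2 and p-ERK5 puncta detected by immunocytochemistry.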

For data set [10], the target named is Mitogen-activated protein kinase 7 (Homo sapiens) (UniProt Q13164). The data set can be described thus: Inhibition of ERK5 in human MKN74 cells harboring ERK1/2 siRNA assessed as reduction in ERK5 phosphorylation at 0.5 uM by Western blot analysis. In kind it is cell-based. The procedure, abridged: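 MKN-74 cells were transfected with ERK1/2-specific siRNA or negative-control siRNA, then exposed to compound. ERK1/2, p-ERK1/2, ERK5 and p-ERK5 were read by immunoblotting, with GAPDH as loading control.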

The target is the same in data set [11]. The data set can be described thus: Inhibition of ERK5 in human MKN74 cells harboring ERK1/2 siRNA assessed as reduction in ERK5 phosphorylation at 0.5 uM by immunofluorescence assay. In kind it is cell-based. The procedure, abridged: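 ERK1/2-specific or negative-control siRNA was transfected into MKN-74 cells for the indicated times, followed by compound at 0.5 μM. p-ERK1/2 and p-ERK5 puncta were detected by immunocytochemistry.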

Data set [12] has as its system MKN-74. Briefly: Induction of autophagy in human MKN74 cells assessed as increase in p62 degradation at 0.5 uM measured after 24 hrs in presence of autophagy inhibitor 3-methyladenine by Western blot analysis. In kind it is functional, cell-based. Summed up:
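MKN-74 cells given 0.5 μM for 24 h with or without 3-MA; LC3 and p62 immunoblotted.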
On the technique in general: A western blot detects proteins with antibodies after separation by electrophoresis.

Data set [13] deals with MKN-74. The data set can be described thus: Induction of cytoplasmic vacuolization in human MKN74 cells. The data set is classed as functional, cell-based.
In data set [14] the test system is MKN-74. Briefly: Antitumor activity against human MKN74 cells xenografted in BALB/c mouse assessed as reduction in Ki-67 positive cells at 50 mg/kg, po administered once daily for 16 days measured post-last dose by immunohistochemical analysis. In kind it is functional, organism-based. The procedure, abridged:
as §1

A short description of data set [15]: Effect on Ras/Raf/MEK/ERK signaling in human MKN74 cells assessed as change in JNK expression at 0.5 uM measured up to 24 hrs by Western blot analysis. The data set is classed as cell-based. The procedure, abridged:
(§3)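 MKN-74 cells exposed to 0.5 μM for 0, 6, 12 and 24 h. Ras, Raf, p-MEK1/2, MEK1/2, p-JNK, JNK, p-p38 and p38 immunoblotted, with GAPDH as loading control.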

For data set [16], the system named is MKN-74. Briefly: Antiproliferative activity against human MKN74 cells assessed as reduction in cell viability measured after 24 hrs. In kind it is functional, cell-based. The settings on record: MKN-74, 24 h.
Data set [17] deals with HL-60. Briefly: Antitumor activity against human HL60 cells xenografted in BALB/c mouse assessed as reduction in tumor volume at 50 mg/kg, po administered once daily for 16 days measured every 3 days during compound dosing. The data set is classed as functional, organism-based. Summed up:
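Female nude mice bearing subcutaneous HL-60, MKN-74 or HeLa xenografts, 8 per group. Dosing was vehicle control or 50 mg/kg p.o. once daily for 16 days. Tumor volume followed over time, mean ± SEM.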

Data set [18] deals with MKN-74. The data set can be described thus: Induction of autophagy in human MKN74 cells assessed as increase in p62 degradation at 0.5 uM measured up to 24 hrs by Western blot analysis. The data set is classed as functional, cell-based. The procedure, abridged:
as §2

Data set [19] relates to HeLa. Briefly: Antiproliferative activity against human HeLa cells assessed as reduction in cell viability measured after 24 hrs. In kind it is functional, cell-based.
For data set [20], the system named is MKN-74. The data set can be described thus: Antitumor activity against human MKN74 cells xenografted in BALB/c mouse assessed as reduction in tumor weight at 50 mg/kg, po administered once daily for 16 days measured post-last dose. The data set is classed as functional, organism-based. Summed up:
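Female nude mice bearing subcutaneous xenografts (8 per group) received vehicle or 50 mg/kg p.o. once daily for 16 days. Excised tumors weighed and compared with control group.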

Data set [21] deals with MKN-74. The data set can be described thus: Induction of autophagy in human MKN74 cells harboring ATG5 siRNA assessed as increase in LC3-2 expression at 0.5 uM by Western blot analysis. In kind it is functional, cell-based. The procedure, abridged: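 MKN-74 cells transfected with ATG5 or negative-control siRNA for the indicated times, then 0.5 μM. ATG5, LC3 and p62 immunoblotted, with GAPDH loading control.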

The subject of data set [22] is MKN-74. Briefly: Induction of autophagy in human MKN74 cells transfected with GFP-mRFP-LC3 assessed as increase in LC3 puncta formation at 0.5 uM measured after 24 hrs by fluorescence microscopic analysis. The data set is classed as functional, cell-based. The procedure, abridged: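 MKN-74 cells transfected with GFP-mRFP-LC3 plasmid, treated 24 h at 0.5 μM. GFP-LC3 puncta imaged by fluorescence microscopy.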

A short description of data set [23]: Effect on Ras/Raf/MEK/ERK signaling in human MKN74 cells assessed as change in MEK1/2 phosphorylation at S217/221 residue at 0.5 uM measured up to 24 hrs by Western blot analysis. In kind it is cell-based. Summed up:
as §3

Active and inactive are the calls of the source. No cut-off for these calls is given here. Where only a bound is given, the exact number is not on record here.

T1 sequence (P27361 whole entry, looked up): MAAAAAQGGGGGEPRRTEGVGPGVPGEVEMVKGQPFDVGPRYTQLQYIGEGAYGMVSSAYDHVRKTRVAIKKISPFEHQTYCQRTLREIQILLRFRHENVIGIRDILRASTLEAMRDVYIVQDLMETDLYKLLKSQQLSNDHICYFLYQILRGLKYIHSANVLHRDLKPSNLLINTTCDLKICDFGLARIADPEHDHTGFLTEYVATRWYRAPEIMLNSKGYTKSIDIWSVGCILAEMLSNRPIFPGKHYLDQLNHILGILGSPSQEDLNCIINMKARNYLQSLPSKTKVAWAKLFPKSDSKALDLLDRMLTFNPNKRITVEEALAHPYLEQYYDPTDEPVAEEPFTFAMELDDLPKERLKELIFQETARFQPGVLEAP
T1 sequence (P28482 whole entry, looked up): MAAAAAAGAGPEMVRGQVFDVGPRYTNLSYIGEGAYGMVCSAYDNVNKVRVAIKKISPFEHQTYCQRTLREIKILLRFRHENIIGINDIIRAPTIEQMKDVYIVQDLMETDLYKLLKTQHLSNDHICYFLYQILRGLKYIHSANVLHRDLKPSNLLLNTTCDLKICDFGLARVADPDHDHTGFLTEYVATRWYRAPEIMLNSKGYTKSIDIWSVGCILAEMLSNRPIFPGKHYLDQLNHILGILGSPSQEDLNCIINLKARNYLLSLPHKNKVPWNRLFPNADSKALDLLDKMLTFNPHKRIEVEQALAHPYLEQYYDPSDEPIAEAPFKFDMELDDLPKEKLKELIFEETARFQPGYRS
Sequence of Mitogen-activated protein kinase 7 (Homo sapiens) (Q13164 2-816 limits assumed): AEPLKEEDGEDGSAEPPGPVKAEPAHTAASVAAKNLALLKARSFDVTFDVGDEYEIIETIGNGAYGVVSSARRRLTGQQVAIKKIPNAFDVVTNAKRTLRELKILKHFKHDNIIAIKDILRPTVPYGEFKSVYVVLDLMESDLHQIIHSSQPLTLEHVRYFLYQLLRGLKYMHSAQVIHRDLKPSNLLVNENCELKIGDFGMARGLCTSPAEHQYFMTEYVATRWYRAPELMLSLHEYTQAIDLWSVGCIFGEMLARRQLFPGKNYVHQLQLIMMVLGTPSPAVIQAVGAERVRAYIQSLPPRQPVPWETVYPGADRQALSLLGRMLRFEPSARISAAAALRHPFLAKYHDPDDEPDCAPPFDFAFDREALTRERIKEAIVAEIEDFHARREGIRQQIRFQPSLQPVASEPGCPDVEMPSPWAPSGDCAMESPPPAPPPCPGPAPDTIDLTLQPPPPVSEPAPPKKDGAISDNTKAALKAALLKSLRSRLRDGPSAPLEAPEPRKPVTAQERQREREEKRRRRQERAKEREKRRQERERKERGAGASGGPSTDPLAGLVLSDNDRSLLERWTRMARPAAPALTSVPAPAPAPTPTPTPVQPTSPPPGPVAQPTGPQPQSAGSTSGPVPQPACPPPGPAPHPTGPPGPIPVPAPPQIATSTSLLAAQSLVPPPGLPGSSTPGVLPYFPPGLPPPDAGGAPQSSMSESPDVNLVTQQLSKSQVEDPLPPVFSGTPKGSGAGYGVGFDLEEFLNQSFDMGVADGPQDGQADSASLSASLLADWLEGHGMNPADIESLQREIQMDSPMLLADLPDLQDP
Sequence of Mitogen-activated protein kinase 3 (Homo sapiens) (P27361 whole entry, the tested form may be a part): as the sequence (P27361 whole entry, looked up) above
Sequence of Mitogen-activated protein kinase 1 (Homo sapiens) (P28482 whole entry, the tested form may be a part): as the sequence (P28482 whole entry, looked up) above

As to `NC(=O)c1c(NC(=O)c2ccccc2Cl)sc2c1CCN(C(=S)Nc1ccccc1Cl)C2`, the inhibition came out at 92.7% in data set [1] and 94% in [2]. Besides, the inhibition entry in data set [3], in [4], in data set [7], in [9], in data set [10] and in data set [11] was “Active” throughout. For the same compound, the Tmax in data set [5] amounted to 4.8 min. In addition, the outcome in data set [6], in [13], in [14], in data set [17], in data set [18] and in data set [20] was Active. Besides, the result in data set [22] was Active. The compound also came in with a Cmax in [8] of 1890 ng/mL. The result in [12], in [15], in [21] and in [23] was inactive. Further, the IC50 is 2550 nM in [16] and over 50000 nM in [19].
